Test results: the EternaBench riboswitch data

Tested on: MS2 coat protein
Assay: apparent Kd, MS2 coat protein; higher = weaker binding; RNA-MaP array; tryptophan 2.4 mM where present
Method in brief: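 Green signal was scaled to red-channel RNA signal and control-cluster median Fmax, and the apparent Kd was taken as the median of filtered per-cluster binding-curve fits. The binding series used SNAP-549-labelled MS2 coat protein from 0.7 or 1.5 nM, doubling to 3 µM, on designs transcribed by stalled E. coli RNA polymerase on Illumina sequencing-chip clusters. Each series ran without and then with constant ligand in 100 mM Tris-HCl pH 7.5, 80 mM KCl, 4 mM MgCl2, BSA, DTT, yeast tRNA and Tween-20.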

[1] = designed as: OFF switch for tryptophan, no ligand
[2] = ligand present: tryptophan, designed as: OFF switch for tryptophan
[3] = designed as: ON switch for tryptophan, no ligand
[4] = ligand present: tryptophan, designed as: ON switch for tryptophan

Sequence | apparent Kd [1] [nM] | apparent Kd [2] [nM] | apparent Kd [3] [nM] | apparent Kd [4] [nM]
CUAUAAGUACCGGUCCUCAGAUCCUCAUGACGAGGACCGGUACGGCCGCCACUCGAAACAUGAGGAUCACCCAUGUAAUAAUAUU | 20.2 | 19.3 | – | –
AGAGUCUAGUCGGCCGCCACUCAUGUCCAAAGGACAUGAGGAUCACCCAUGUACCAAUGGUACAUGAGGACCGGGACUGGACUCA | – | – | 27.7 | 8.33
CACGAAAGAUCGGCCGCCACUAUUUGAUGUGUUCUUUCACAUGAGGAUCACCCAUGUUCUUAUUUUAGGACCGGGAUUGAGCGUG | 94.8 | 69.3 | – | –
GGUGGACUUUCGGCCGCCACUGAGAGAGUCGUGUGAACAUGAGGAUCACCCAUGUAAUAUAUAUACAGGACCGGGAGGGUUGUCC | 15.9 | 15.9 | – | –
CACGAAAGAUCGGCCGCCACUCAUGUUUCUUACAUGAGGAUCACCCAUGUAUUUUCUUUCUUUUAGAGGACCGGGAUUGAGCGUG | – | – | 155 | 29.8
GGCAAAAGGUCGGCCGCCACUGUAGGAUGUGUUCUUUCACAUGAGGAUCACCCAUGUUGUUAUUAUAGGACCGGGAUUUUAGGAC | 21.8 | 21.1 | – | –
AGAGUCUAGUCGGCCGCCACUCAUGUCCAAUGGACAUGAGGAUCACCCAUGUACCGAAGGUACAUGAGGACCGGGACUGGACUCA | – | – | 153 | 11.7
GGCUAUACUACGGCCGCCACUGAACAUGAGGAUCACCCAUGUAAUGUUCAGAUUUUUUUUUUUUACAGGACCGGGUAGAAUUGCC | – | – | 195 | 104
AGAGUCUAGUCGGCCGCCACUCAUGUCCAAUGGACAUGAGGAUCACCCAUGUACCAAAGGUACAUGAGGACCGGGACUGGACUCA | – | – | 47.7 | 7.57
AACAUGAGGAUCACCCAUGUGUCCUCGAAACGAGGACCGGUACGGCCGCCACUCGGCGUAUGUUGACGAAAAGUCAGCAUACGCA | 192 | 737 | – | –
AGCACUGUGACGGCCGCCACUAUAUUAGGGUGGUCAGGUUCAUAAAUACAUGAGGAUCACCCAUGUAGGACCGGGUCUCAGUGCA | 9.48 | 9.88 | – | –
